We go through 4 compounds from ChEMBL document CHEMBL5230180, “A cationic amphiphilic peptide chaperone rescues Aβ42 aggregation and cytotoxicity” (RSC Med Chem, 2023).

Active and inactive are the calls of the source. No cut-off for these calls is given here.

For data set [1], the target named is Amyloid-beta precursor protein (Homo sapiens) (UniProt P05067). Nature of the data set: Inhibition of amyloid beta 42 (unknown origin) aggregation assessed as reduction in fluorescence intensity measured for 48 hrs by ThT fluorescence assay. The method, boiled down: (§1)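 Soluble (pre-aggregation) Aβ42 at 25 μM with 20 μM ThT, incubated with peptide at 0.1–10 equivalents (2.5–250 μM) in 10 mM sodium phosphate, 150 mM NaCl, 1 mM EDTA, pH 7.4; time-dependent ThT fluorescence monitored, normalized to Aβ42 alone.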

Data set [2] has the same target. Nature of the data set: Inhibition of amyloid beta 42 (unknown origin) aggregation assessed as lag time for Abeta42 aggregation at Abeta42:compound concentration ratio of 1:1 by ThT fluorescence assay (reference value: 6.35 +/-0.32 hrs).
Data set [3] has the same target. Nature of the data set: Inhibition of amyloid beta 42 (unknown origin) aggregation assessed as half time for Abeta42 aggregation at Abeta42:compound concentration ratio of 1:1 by ThT fluorescence assay (reference value: 9.34 +/-0.25 hrs).
In data set [4] the test system is SH-SY5Y. Nature of the data set: Cytotoxicity against human SH-SY5Y cells assessed as reduction in cell viability at 30 uM incubated for 24 hrs by MTT assay. Type of data set: toxicity, cell-based. The method, boiled down:
(§2)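 SH-SY5Y neuronal cells exposed to peptide alone (1–30 μM) at 37 °C up to 24 h; viability by MTT conversion to formazan, compared with untreated control cells.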
A general note: Formazan colour is commonly taken as a measure of viable cells.

Data set [5] has as its system SH-SY5Y. As to the kind of experiment: Protection against Abeta42-induced cytotoxicity in human SH-SY5Y cells assessed as increase in cell viability at Abeta42:compound concentration ratio of 1:1 incubated for 24 hrs by MTT assay. Type of data set: functional, cell-based. The method, boiled down: (§3)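 SH-SY5Y cells given 10 μM soluble Aβ42 with peptide (1, 2, 3, 5, 10, 30 μM; 1:1 for comparison) at 37 °C up to 24 h; MTT formazan read-out relative to cells without peptide or Aβ42; IC50 from dose–response.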

Data set [6] deals with Amyloid-beta precursor protein (Homo sapiens) (UniProt P05067). As to the kind of experiment: Inhibition of amyloid beta 42 (unknown origin) aggregation assessed as lag time for Abeta42 aggregation at Abeta42:compound concentration ratio of 1:0.5 by ThT fluorescence assay (reference value: 6.35 +/-0.32 hrs).
The target is the same in data set [7]. Nature of the data set: Inhibition of amyloid beta 42 (unknown origin) aggregation assessed as decrease in absorbance at 450 nm at Abeta42:compound concentration ratio of 1:0.5 to 1:10 incubated for up to 24 hrs by ELISA. The method, boiled down: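 Aβ42 in PBS preincubated 24 h with peptide (0.5–10 equivalents), then captured on oligomer-specific monoclonal antibody-coated wells; detection via biotinylated antibody, streptavidin-HRP and TMB, absorbance 450 nm; peptide-alone wells included.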
For orientation: In an ELISA, binding on a coated surface is turned into a signal by an enzyme label.

For data set [8] the target is unchanged. Nature of the data set: Inhibition of amyloid beta 42 (unknown origin) aggregation assessed as fluorescence intensity at 0.1 equivalents measured for 48 hrs by ThT fluorescence assay. Set-up: scale not given: the % may be the effect or the level left. To be noted: dose 0.1 equiv. The method, boiled down:
as §1

Data set [9] in a line: Hemolytic activity against red blood cells (unknown origin) upto 250 uM. The data set is classed as toxicity, cell-based. The conditions noted are these: erythrocyte. The method, boiled down: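 Red blood cells treated with a range of peptide concentrations up to 250 μM; haemolysis assessed.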
In data set [10] the target is Amyloid-beta precursor protein (Homo sapiens) (UniProt P05067). Nature of the data set: Inhibition of amyloid beta 42 (unknown origin) aggregation assessed as aggregated particle size at equimolar concentration with Abeta42 incubated for 24 hrs by Dynamic light scattering based analysis (reference value: 800 nm). The method, boiled down: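 Dynamic light scattering of 10 μM Aβ42 with or without peptide after 24 h at 37 °C; frequency distribution of particle diameter.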

For data set [11] the target is unchanged. Nature of the data set: Inhibition of amyloid beta 42 (unknown origin) aggregation assessed as fluorescence intensity at compound:Abeta42 concentration ratio of 1:1 measured for 48 hrs by ThT fluorescence assay. On the set-up: scale not given: the % may be the effect or the level left. The method, boiled down: as §1
The target is the same in data set [12]. As to the kind of experiment: Inhibition of amyloid beta 42 (unknown origin) aggregation assessed as fluorescence intensity at 0.3 equivalents measured for 48 hrs by ThT fluorescence assay. To be noted: dose 0.3 equiv. On the set-up: scale not given: the % may be the effect or the level left. The method, boiled down: as §1
For data set [13] the target is unchanged. As to the kind of experiment: Disruption of aggregated Amyloid beta 42 fibrils (unknown origin) assessed as reduction in fluorescence intensity at compound:Abeta42 concentration ratio of 1:1 treated with compound after 16 hrs of incubation of Abeta42 in solution by ThT fluorescence assay. The method, boiled down:
(§4)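 Aβ42 (25 μM) preincubated with 20 μM ThT at 37 °C; peptide added at 1:1 after 16 or 24 h, incubation continued and ThT fluorescence followed over time; buffer 10 mM sodium phosphate, 150 mM NaCl, 1 mM EDTA, pH 7.4.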

For data set [14] the target is unchanged. As to the kind of experiment: Inhibition of amyloid beta 42 (unknown origin) aggregation assessed as reduction in fluorescence intensity at Abeta42:compound concentration ratio of 1:10 measured for 48 hrs by ThT fluorescence assay. The method, boiled down:
as §1

For data set [15] the target is unchanged. Nature of the data set: Disruption of aggregated Amyloid beta 42 fibrils (unknown origin) assessed as reduction in fluorescence intensity at compound:Abeta42 concentration ratio of 1:1 treated with compound after 24 hrs of incubation of Abeta42 in solution by ThT fluorescence assay. The method, boiled down:
as §4

Data set [16] shares this target. Nature of the data set: Inhibition of amyloid beta 42 (unknown origin) aggregation assessed as reduction in fluorescence intensity at Abeta42:compound concentration ratio of 1:5 measured for 48 hrs by ThT fluorescence assay. The method, boiled down: as §1
Data set [17] shares this target. As to the kind of experiment: Inhibition of 15N-labeled amyloid beta 42 (unknown origin) aggregation assessed as Abeta42 conformational reorganization by measuring changes in positions of Abeta42 cross-peaks at Abeta42:compound concentration ratio of 1:1 by 1H-15N HSQC NMR spectral analysis.
Data set [18] shares this target. As to the kind of experiment: Inhibition of amyloid beta 42 (unknown origin) aggregation assessed as reduction in fluorescence intensity at equimolar concentration with Abeta42 incubated for 48 hrs by ThT laser scanning confocal microscopy.
The target is the same in data set [19]. As to the kind of experiment: Inhibition of amyloid beta 42 (unknown origin) aggregation assessed as half time for Abeta42 aggregation at Abeta42:compound concentration ratio of 1:0.5 by ThT fluorescence assay (reference value: 9.34 +/-0.25 hrs).
The target is the same in data set [20]. As to the kind of experiment: Inhibition of amyloid beta 42 (unknown origin) aggregation assessed as transformation of random coil structure to helical secondary structure with CD minima at 205 nm and 221 nm at Abeta42:compound concentration ratio of 1:1 incubated for 24 hrs by circular dichroism analysis. The method, boiled down: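 CD spectra of 50 μM soluble Aβ42 in PBS at 0 h and after 24 h at room temperature, alone or with equimolar (50 μM) peptide; peptide alone also recorded.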
Background: CD spectra are sensitive to the conformation of chiral molecules.

Data set [21] has the same target. Nature of the data set: Inhibition of amyloid beta 42 (unknown origin) aggregation assessed as fluorescence intensity at compound:Abeta42 concentration ratio of 0.5:1 measured for 48 hrs by ThT fluorescence assay. Set-up: scale not given: the % may be the effect or the level left. The method, boiled down: as §1
Data set [22] has the same target. As to the kind of experiment: Inhibition of amyloid beta 42 (unknown origin) aggregation assessed as reduction in Abeta42 fibrillar network at 10 uM incubated for 48 hrs by AFM analysis. The method, boiled down:
(§5)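 10 μM soluble Aβ42 incubated at 37 °C for about 48 h alone or with peptide (1:1; 10 μM); fibril morphology imaged by HR-TEM and AFM.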

Data set [23] deals with SH-SY5Y. Nature of the data set: Protection against Abeta42-induced cytotoxicity in human SH-SY5Y cells assessed as increase in cell viability incubated for 24 hrs in presence of 10 uM Abeta42 by MTT assay. The data set is classed as functional, cell-based. The method, boiled down:
as §3

Data set [24] concerns the target Amyloid-beta precursor protein (Homo sapiens) (UniProt P05067). Nature of the data set: Inhibition of amyloid beta 42 (unknown origin) aggregation assessed as reduction in fluorescence intensity at Abeta42:compound concentration ratio of 1:3 measured for 48 hrs by ThT fluorescence assay. The method, boiled down:
as §1

Data set [25] shares this target. As to the kind of experiment: Inhibition of amyloid beta 42 (unknown origin) aggregation assessed as reduction in Abeta42 fibrillar network at compound:Abeta42 concentration ratio of 1:1 incubated for 48 hrs by HR-TEM analysis. The method, boiled down:
as §5

Data set [26] deals with SH-SY5Y. As to the kind of experiment: Cytotoxicity against human SH-SY5Y cells assessed as reduction in cell viability upto 30 uM incubated for 24 hrs by MTT assay. The data set is classed as toxicity, cell-based. The method, boiled down:
as §2

Amyloid-beta precursor protein (Homo sapiens), sequence (P05067 whole entry): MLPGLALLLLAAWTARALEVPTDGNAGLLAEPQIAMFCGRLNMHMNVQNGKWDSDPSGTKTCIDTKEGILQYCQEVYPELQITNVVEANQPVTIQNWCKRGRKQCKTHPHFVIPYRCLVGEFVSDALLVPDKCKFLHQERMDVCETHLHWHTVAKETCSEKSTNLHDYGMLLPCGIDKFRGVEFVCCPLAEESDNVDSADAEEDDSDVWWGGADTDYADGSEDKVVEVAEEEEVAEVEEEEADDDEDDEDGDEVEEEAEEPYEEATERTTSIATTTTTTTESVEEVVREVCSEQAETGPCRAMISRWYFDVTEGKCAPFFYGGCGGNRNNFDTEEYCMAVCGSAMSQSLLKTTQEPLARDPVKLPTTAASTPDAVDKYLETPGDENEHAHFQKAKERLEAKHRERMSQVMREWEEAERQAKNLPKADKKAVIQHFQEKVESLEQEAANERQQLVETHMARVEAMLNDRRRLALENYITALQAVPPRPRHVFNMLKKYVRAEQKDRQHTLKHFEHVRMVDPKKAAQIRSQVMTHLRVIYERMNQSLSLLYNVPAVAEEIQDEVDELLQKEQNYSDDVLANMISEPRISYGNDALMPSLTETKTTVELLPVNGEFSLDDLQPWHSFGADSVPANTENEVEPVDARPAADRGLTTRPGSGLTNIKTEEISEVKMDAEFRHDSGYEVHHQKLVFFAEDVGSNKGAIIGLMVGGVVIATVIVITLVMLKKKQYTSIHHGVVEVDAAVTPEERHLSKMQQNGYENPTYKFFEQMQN

Turning to Ac-ALAALALALAALAAL-NH2, the inhibition entry in data set [1] is “inactive”.
Regarding Ac-KLAKLAKL-NH2, the inhibition entry in [1] was “Dose-Dependent Effect”. Further, the TIME in [2] turned out to be 2.14 h. In addition, the T1/2 in data set [3] is 8.22 h. In the data set with SH-SY5Y [4], the Activity entry is given as “Non-Toxic”. The result in the data set on SH-SY5Y [5] was Active.
`CC(=O)N[C@@H](CCCCN)C(=O)N[C@@H](CC(C)C)C(=O)N[C@@H](C)C(=O)N[C@@H](CCCCN)C(=O)N[C@@H](CC(C)C)C(=O)N[C@@H](C)C(=O)N[C@@H](CCCCN)C(=O)N[C@@H](CCCCN)C(=O)N[C@@H](CC(C)C)C(=O)N[C@@H](C)C(=O)N[C@@H](CCCCN)C(=O)N[C@@H](CC(C)C)C(=O)N[C@@H](C)C(=O)N[C@@H](CCCCN)C(=O)N[C@@H](CC(C)C)C(N)=O`: the TIME in data set [6] worked out at 1.8 h. The inhibition result in data set [7], in data set [14], in data set [16], in data set [18], in data set [20] and in data set [22] was “Active” each time. The inhibition result in data set [24] and in data set [25] was “Active” each time. Also, the Activity was 40% in data set [8]; “Non-Toxic” in [9]; 100 nm in [10]; below 3% in [11]; 30% in [12]; 20% in data set [21]. Further, in the data set on SH-SY5Y [26], the Activity entry is on record as “Non-Toxic”. Further, the outcome (in [13]; in [15]; in [17]; in the data set with SH-SY5Y [5]) was Active. Further, the T1/2 in [19] amounted to 6.09 h. For the same compound, the IC50 – broadly, the concentration that inhibits the measured activity by half – with SH-SY5Y [23] turned out to be 8.73 µM.
Take Ac-KLAKLAKKLAKL-NH2: the inhibition result in data set [1] is “Dose-Dependent Effect”. Moreover, in data set [2], the TIME came to 0.75 h. Moreover, in data set [3], the T1/2 worked out at 9.59 h. Moreover, the Activity result in the data set with SH-SY5Y [4] is given as “Non-Toxic”. In the data set with SH-SY5Y [5], the outcome was Active.
